# Results taken from ChEMBL document CHEMBL5678806, “NMS-P937, an orally available, specific small-molecule polo-like kinase 1 inhibitor with antitumor activity in solid and hematologic malignancies” (Mol Cancer Ther, 2012).
# Activity calls are given as the source filed them. The rule behind the calls is not given here.
# Legend:
# [1] = system: COLO-678; test: Antiproliferative activity against human COLO-678 cells assessed as inhibition of cell growth incubated for 72 hrs by cell-titer glo assay; format: functional, cell-based; details: COLO-678, 72 h
# Method in brief: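 Cells seeded 10,000–30,000/cm² (adherent) or 100,000/mL (suspension) in medium with 10% fetal calf serum; after 24 h treated in duplicate with serial dilutions for 72 h. Viable cells read by CellTiter-Glo luminescence; IC50 from sigmoidal fit; at least two independent experiments.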
# [2] = target: Tyrosine-protein kinase Fes/Fps (Homo sapiens) (UniProt P07332); test: Inhibition of N-terminal His6-tagged recombinant full length human Fes expressed in baculovirus infected Sf21 cells assessed as residual activity at 0.1 uM relative to control
# Chain of Tyrosine-protein kinase Fes/Fps (Homo sapiens) (P07332 whole entry): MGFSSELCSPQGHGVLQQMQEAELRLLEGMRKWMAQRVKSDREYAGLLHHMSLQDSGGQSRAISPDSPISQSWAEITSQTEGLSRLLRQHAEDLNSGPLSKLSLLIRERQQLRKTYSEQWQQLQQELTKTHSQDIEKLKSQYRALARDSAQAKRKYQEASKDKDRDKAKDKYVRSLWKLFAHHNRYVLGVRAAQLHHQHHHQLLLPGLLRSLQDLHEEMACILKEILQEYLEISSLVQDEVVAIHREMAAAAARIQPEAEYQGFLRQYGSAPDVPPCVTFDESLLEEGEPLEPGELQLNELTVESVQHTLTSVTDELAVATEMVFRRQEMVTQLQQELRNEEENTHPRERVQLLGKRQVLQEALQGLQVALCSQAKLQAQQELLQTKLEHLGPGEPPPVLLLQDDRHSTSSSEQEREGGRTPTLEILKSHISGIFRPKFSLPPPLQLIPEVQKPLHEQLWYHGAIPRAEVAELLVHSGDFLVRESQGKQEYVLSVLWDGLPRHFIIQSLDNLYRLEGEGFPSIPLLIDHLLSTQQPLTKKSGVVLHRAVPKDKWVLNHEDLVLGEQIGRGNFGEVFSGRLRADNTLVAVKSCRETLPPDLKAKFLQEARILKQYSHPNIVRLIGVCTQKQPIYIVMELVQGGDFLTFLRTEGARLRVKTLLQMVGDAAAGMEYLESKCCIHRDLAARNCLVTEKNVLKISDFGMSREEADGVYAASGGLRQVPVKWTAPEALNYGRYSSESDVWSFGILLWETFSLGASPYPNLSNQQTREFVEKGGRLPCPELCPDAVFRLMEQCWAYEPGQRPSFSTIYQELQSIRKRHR
# [3] = system: NCI-H929; test: Antiproliferative activity against human NCI-H929 cells assessed as inhibition of cell growth incubated for 72 hrs by cell-titer glo assay; format: functional, cell-based; details: NCI-H929, 72 h
# Method in brief: (§1)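 Cells from ATCC or ECACC, kept in supplier-recommended medium with 1% penicillin-streptomycin at 37°C, 5% CO₂. Seeded at 10,000–30,000/cm² (adherent) or 100,000/mL (nonadherent) in medium with 10% fetal calf serum. Dosed after 24 h in duplicate with serial dilutions. Viable cells read by CellTiter-Glo 72 h later. IC50 from sigmoidal fit. At least two independent experiments.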
# [4] = target: Phosphorylase b kinase gamma catalytic chain, liver/testis isoform (Homo sapiens) (UniProt P15735); test: Inhibition of GST-tagged recombinant human PhKgamma2 (1 to 301 residues) expressed in E. coli assessed as residual activity at 1 uM relative to control
# Chain of Phosphorylase b kinase gamma catalytic chain, liver/testis isoform (Homo sapiens) (P15735 whole entry, the tested form may be a part, canonical isoform): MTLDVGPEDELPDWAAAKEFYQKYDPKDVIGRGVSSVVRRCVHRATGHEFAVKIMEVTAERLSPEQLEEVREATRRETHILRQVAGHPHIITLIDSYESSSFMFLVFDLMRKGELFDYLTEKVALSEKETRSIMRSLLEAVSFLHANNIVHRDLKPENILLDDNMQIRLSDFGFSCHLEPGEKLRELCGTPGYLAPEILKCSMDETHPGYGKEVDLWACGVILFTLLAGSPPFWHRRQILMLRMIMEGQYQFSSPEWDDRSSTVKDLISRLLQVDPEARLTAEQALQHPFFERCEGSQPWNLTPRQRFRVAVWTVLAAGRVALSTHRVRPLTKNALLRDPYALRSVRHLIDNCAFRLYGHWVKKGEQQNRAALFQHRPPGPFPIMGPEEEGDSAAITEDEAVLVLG
# [5] = system: SKM-1; test: Antiproliferative activity against human SKM-1 cells assessed as inhibition of cell growth incubated for 72 hrs by cell-titer glo assay; format: functional, cell-based; details: SKM-1, 72 h
# [6] = system: RPMI-8226; test: Antiproliferative activity against human RPMI-8226 cells assessed as inhibition of cell growth incubated for 72 hrs by cell-titer glo assay; format: functional, cell-based; details: RPMI-8226, 72 h; method in brief: as §1
# [7] = target: SRSF protein kinase 3 (Homo sapiens) (UniProt Q9UPE1); test: Inhibition of N-terminal 6His-tagged recombinant human full-length MSSK1 expressed in baculovirus infected Sf21 cells assessed as residual activity at 1 uM relative to control
# [8] = Cmax in male cynomolgus monkey at 5 mg/kg, iv by LC-MS analysis; format: ADME, organism-based, Macaca fascicularis; details: in vivo
# [9] = Volume of distribution at steady state in male cynomolgus monkey at 5 mg/kg, iv by LC-MS analysis; format: ADME, organism-based, Macaca fascicularis; details: in vivo, read-out: Vdss
# [10] = Cmax in male cynomolgus monkey at 5 mg/kg, po by LC-MS analysis; format: ADME, organism-based, Macaca fascicularis; details: in vivo
# [11] = target: Mitogen-activated protein kinase kinase kinase 5 (Homo sapiens) (UniProt Q99683); test: Inhibition of N-Terminal GST and C-terminal His6-tagged recombinant human ASK1 (649 to 946 residues) expressed in E. coli cell assessed as residual activity at 0.1 uM relative to control
# [12] = Antiproliferative activity against human HCC15 cells assessed as inhibition of cell growth incubated for 72 hrs by cell-titer glo assay; format: functional, cell-based; details: HCC15, 72 h
# Method in brief: (§2)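 Cells seeded at 10,000–30,000/cm² (adherent) or 100,000/mL (nonadherent) in medium with 10% fetal calf serum; after 24 h, treated in duplicate with serial dilutions for 72 h. Viable cell number read by CellTiter-Glo luminescence; IC50 from sigmoidal fit; at least two independent experiments.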
# [13] = system: NCI-H358; test: Antiproliferative activity against human NCI-H358 cells assessed as inhibition of cell growth incubated for 72 hrs by cell-titer glo assay; format: functional, cell-based; details: NCI-H358, 72 h; method in brief: as §1
# [14] = target: cAMP-dependent protein kinase catalytic subunit PRKX (Homo sapiens) (UniProt P51817); test: Inhibition of N-terminal 6His-tagged recombinant full-length human PrKX expressed in baculovirus infected Sf21 cells assessed as residual activity at 1 uM relative to control
# Chain of cAMP-dependent protein kinase catalytic subunit PRKX (Homo sapiens) (P51817 whole entry): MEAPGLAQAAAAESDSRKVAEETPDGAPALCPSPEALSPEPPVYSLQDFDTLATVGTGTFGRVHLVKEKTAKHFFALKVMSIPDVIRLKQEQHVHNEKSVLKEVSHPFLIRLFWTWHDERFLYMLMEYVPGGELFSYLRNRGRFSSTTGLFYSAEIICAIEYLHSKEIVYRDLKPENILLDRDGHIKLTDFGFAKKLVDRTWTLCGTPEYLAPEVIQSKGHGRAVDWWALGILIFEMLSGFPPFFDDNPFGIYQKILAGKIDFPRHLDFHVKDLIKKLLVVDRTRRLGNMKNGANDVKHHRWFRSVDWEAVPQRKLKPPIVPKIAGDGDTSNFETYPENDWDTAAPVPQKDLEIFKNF
# [15] = system: A2780; test: Antiproliferative activity against human A2780 cells assessed as reduction in cell number at 0.5 to 1 uM incubated for 8 hrs followed by compound washout and measured after 24 to 48 hrs by cell titer glow assay; format: functional, cell-based; details: dose 0.5-1 µM
# Method in brief: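 A2780 cells exposed to 0.5 or 1 μmol/L for 8 hours, then compound withdrawn; cells replated and grown 24 and 48 hours in drug-free medium before assessing cell growth.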
# [16] = Antiproliferative activity against human PL-21 cells assessed as inhibition of cell growth incubated for 72 hrs by cell-titer glo assay; format: functional, cell-based; details: PL-21, 72 h; method in brief: as §1
# [17] = system: HCC78; test: Antiproliferative activity against human HCC78 cells assessed as inhibition of cell growth incubated for 72 hrs by cell-titer glo assay; format: functional, cell-based; details: HCC78, 72 h; method in brief: as §2
# [18] = system: OVCAR-3; test: Antiproliferative activity against human OVCAR-3 cells assessed as inhibition of cell growth incubated for 72 hrs by cell-titer glo assay; format: functional, cell-based; details: OVCAR-3, 72 h; method in brief: as §1
# [19] = target: BDNF/NT-3 growth factors receptor (Homo sapiens) (UniProt Q16620); test: Inhibition of N-terminal His6 tagged recombinant human TrkB (455 to end residues) expressed in baculovirus infected Sf21 cells assessed as residual activity at 1 uM relative to control
# Chain of BDNF/NT-3 growth factors receptor (Homo sapiens) (Q16620 32-822 limits assumed): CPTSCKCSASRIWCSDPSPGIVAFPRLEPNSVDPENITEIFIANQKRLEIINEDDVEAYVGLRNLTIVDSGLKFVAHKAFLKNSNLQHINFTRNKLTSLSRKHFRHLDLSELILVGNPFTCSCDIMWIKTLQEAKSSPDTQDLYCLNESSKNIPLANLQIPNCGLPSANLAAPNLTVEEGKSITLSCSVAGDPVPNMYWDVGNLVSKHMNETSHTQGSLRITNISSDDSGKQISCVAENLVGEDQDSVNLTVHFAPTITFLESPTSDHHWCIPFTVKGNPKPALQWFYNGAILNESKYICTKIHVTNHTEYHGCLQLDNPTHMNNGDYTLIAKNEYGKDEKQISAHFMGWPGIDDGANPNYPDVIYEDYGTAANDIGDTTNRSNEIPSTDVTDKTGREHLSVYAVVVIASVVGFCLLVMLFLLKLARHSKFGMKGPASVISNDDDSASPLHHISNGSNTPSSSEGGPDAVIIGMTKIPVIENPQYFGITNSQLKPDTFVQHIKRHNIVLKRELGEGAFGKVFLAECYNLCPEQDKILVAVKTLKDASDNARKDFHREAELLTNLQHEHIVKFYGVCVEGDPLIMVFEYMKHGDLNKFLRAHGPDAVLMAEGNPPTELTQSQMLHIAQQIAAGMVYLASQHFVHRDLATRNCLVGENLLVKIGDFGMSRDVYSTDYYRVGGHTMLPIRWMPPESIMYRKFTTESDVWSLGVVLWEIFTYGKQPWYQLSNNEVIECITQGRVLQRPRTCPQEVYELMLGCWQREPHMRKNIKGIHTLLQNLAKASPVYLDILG
# [20] = target: Ephrin type-B receptor 1 (Homo sapiens) (UniProt P54762); test: Inhibition of N-terminal 6His-tagged recombinant human EphB1 (564 to end residues) expressed in baculovirus infected Sf21 cells assessed as residual activity at 0.1 uM relative to control
# Chain of Ephrin type-B receptor 1 (Homo sapiens) (P54762 whole entry, the tested form may be a part): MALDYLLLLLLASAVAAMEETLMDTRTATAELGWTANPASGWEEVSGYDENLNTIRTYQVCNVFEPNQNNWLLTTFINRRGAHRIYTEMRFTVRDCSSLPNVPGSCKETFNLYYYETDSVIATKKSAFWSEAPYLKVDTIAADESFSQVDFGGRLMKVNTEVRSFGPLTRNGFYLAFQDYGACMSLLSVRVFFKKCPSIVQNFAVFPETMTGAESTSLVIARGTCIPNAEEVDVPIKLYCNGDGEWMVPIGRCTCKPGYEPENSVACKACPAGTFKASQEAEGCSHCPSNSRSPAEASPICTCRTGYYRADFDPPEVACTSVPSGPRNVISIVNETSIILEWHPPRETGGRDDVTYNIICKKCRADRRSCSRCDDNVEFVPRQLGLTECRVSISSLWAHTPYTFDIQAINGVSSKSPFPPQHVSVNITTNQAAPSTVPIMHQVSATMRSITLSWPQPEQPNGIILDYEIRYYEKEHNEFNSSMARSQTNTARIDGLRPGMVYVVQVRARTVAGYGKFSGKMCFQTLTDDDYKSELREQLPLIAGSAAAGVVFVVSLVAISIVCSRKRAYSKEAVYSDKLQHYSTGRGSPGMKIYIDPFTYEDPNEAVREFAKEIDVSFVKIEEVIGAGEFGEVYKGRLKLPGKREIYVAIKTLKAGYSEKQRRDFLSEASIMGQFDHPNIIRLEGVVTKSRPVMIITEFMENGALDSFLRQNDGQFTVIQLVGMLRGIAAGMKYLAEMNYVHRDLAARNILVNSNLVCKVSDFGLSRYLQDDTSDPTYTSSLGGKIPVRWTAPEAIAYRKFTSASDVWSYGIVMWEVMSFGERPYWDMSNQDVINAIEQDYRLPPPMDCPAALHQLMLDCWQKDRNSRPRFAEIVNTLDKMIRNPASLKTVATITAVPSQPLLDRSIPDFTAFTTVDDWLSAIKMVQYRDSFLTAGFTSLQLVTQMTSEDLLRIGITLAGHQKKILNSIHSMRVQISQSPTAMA
# [21] = target: Homeodomain-interacting protein kinase 2 (Homo sapiens) (UniProt Q9H2X6); test: Inhibition of N-terminal His6-tagged recombinant human HIPK2 (165 to 564 residues) expressed in baculovirus infected Sf21 cells assessed as residual activity at 0.1 uM relative to control
# [22] = target: PDPK1, 3-phosphoinositide-dependent protein kinase 1 (Homo sapiens) (UniProt O15530); test: Inhibition of N-terminal His6-tagged recombinant human PDK1 (52 to end residues) expressed in baculovirus infected Sf21 cells assessed as residual activity at 1 uM relative to control
# Chain of PDPK1, 3-phosphoinositide-dependent protein kinase 1 (Homo sapiens) (O15530 whole entry, looked up): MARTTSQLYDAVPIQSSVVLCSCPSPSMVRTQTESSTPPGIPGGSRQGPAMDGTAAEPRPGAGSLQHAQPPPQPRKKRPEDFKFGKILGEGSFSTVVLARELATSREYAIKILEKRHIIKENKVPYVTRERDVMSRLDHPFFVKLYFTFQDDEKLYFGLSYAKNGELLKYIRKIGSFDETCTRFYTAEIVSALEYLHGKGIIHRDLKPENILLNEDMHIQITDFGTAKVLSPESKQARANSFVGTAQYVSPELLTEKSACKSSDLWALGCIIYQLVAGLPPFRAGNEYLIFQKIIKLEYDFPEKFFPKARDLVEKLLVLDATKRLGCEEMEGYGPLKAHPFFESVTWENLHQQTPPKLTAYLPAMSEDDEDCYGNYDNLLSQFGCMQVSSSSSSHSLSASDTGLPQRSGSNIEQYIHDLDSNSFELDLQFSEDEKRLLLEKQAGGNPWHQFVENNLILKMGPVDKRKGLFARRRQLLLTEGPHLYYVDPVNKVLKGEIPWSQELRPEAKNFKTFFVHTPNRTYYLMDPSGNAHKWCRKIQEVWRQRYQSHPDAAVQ
# [23] = target: Ribosomal protein S6 kinase alpha-4 (Homo sapiens) (UniProt O75676); test: Inhibition of N-terminal His6-tagged recombinant human MSK2 (2 to end residues) expressed in baculovirus infected Sf21 cells assessed as residual activity at 1 uM relative to control
# Chain of Ribosomal protein S6 kinase alpha-4 (Homo sapiens) (O75676 whole entry, looked up): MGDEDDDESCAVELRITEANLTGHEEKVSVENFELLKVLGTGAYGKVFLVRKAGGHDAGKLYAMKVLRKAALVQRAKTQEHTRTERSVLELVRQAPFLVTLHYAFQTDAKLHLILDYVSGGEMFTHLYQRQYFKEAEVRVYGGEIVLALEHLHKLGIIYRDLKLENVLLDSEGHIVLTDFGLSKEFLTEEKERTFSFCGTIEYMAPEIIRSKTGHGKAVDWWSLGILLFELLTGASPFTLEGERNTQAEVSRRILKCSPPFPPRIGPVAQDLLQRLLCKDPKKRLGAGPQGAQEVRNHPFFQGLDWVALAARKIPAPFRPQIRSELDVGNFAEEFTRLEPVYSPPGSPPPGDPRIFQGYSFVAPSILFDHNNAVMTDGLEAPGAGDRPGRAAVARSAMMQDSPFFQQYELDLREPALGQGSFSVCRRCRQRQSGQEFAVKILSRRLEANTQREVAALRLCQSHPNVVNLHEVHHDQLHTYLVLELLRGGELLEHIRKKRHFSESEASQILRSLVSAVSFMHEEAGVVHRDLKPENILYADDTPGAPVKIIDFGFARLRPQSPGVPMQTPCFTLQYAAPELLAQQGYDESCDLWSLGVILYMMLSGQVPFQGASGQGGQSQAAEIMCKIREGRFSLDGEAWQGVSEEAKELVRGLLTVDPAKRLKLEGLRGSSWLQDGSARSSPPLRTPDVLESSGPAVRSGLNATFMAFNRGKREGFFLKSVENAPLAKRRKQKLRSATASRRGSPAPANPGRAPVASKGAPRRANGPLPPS
compound,measurement,setting,value
CN1CCN(c2ccc(OC(F)(F)F)c(Nc3ncc4c(n3)-c3c(c(C(N)=O)nn3CCO)CC4)c2)CC1 [ONVANSERTIB],IC50,[1],354 nM
same,Activity,[2],73%
same,IC50,[3],63 nM
same,Activity,[4],88%
same,IC50,[5],60 nM
same,IC50,[6],128 nM
same,Activity,[7],89%
same,Cmax,[8],3000 nM
same,Vd,[9],2.9 L/kg
same,Cmax,[10],1900 nM
same,Activity,[11],123%
same,IC50,[12],15 nM
same,IC50,[13],175 nM
same,Activity,[14],69%
same,Activity,[15],Active
same,IC50,[16],22 nM
same,IC50,[17],340 nM
same,IC50,[18],41 nM
same,Activity,[19],80%
same,Activity,[20],69%
same,Activity,[21],118%
same,Activity,[22],144%
same,Activity,[23],85%
